In ChEMBL document CHEMBL2203253, “An ecofriendly synthesis and DNA binding interaction study of some pyrazolo [1,5-a]pyrimidines derivatives” (Bioorg Med Chem Lett, 2012):
Activity calls are given as the source filed them. The rule behind the calls is not given here.

Key:
Type in all cases: nucleic-acid assay
Settings in all cases: Bos taurus
Nucleic Acid [1] = assay: Binding affinity to calf thymus DNA assessed as intrinsic binding constant by UV-visible absorption spectroscopy
Method in brief: (§1)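 CT-DNA checked for purity by A260/A280; concentration per nucleotide from extinction coefficient at 260 nm (6600 M-1 cm-1). Compound held constant at 30 μM in 50% DMSO/phosphate buffer, pH 7.2 (5 mM in one passage, 0.2 M in another). DNA titrated from 0 to 100 μM, spectra recorded after each addition once equilibrated.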

Nucleic Acid [2] = assay: Binding affinity to calf thymus DNA assessed as bathochromic shift at 30 uM by UV-visible absorption spectroscopy; method in brief: as §1
Nucleic Acid [3] = assay: Binding affinity to calf thymus DNA assessed as increase in viscosity of short, rod-like DNA at compound to DNA ratio of 0.2 to 1.4 by viscometer
Method in brief: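 Viscometer titration of CT-DNA solution (496.2 μmol/L) in phosphate buffer pH 7.2 with increasing compound concentrations. Flow time measured at 25 °C in an Ostwald viscometer, with the same method for each compound.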

Nucleic Acid [4] = assay: Binding affinity to calf thymus DNA assessed as melting temperature at 5 to 10 uM by thermal denaturation analysis
Method in brief: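 Thermal melting of CT-DNA (50 μM) in phosphate buffer pH 7.2, with and without compound (5–10 μM). Absorbance at 260 nm followed across temperatures. Tm taken as the point of 50% strand separation, with curve width from the 10–90% absorbance rise.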

Nucleic Acid [5] = assay: Binding affinity to calf thymus DNA assessed as hypochromicity at 30 uM by UV-visible absorption spectroscopy; method in brief: as §1

Kb (Nucleic Acid [1]) [×10⁵ /M] | Activity (Nucleic Acid [2]) | Activity (Nucleic Acid [3]) | Tm (Nucleic Acid [4]) [°C] | Activity (Nucleic Acid [5]) | SMILES
5.21 | Active | Active | 80 | Active | CCCCc1nc(Cl)c(/C=C2/C(=O)N(c3ccccc3)N=C2C)[nH]1
5.7 | Active | Active | 82 | Active | CCCCc1nc(Cl)c([C@@H]2[C@H]3C(C)=NN(c4ccccc4)C3=Nc3c(/N=N/c4ccc(Cl)cc4)c(N)nn32)[nH]1
